This is an account of results in ChEMBL document CHEMBL4823258, “Development of Dimethylisoxazole-Attached Imidazo[1,2-a]pyridines as Potent and Selective CBP/P300 Inhibitors” (J Med Chem, 2021).

Active and inactive are the calls of the source. No cut-off for these calls is given here.

Assay [1] is filed under the species Homo sapiens. Description: Selectivity ratio of IC50 for His-tagged BRD4 BD1 (unknown origin) using biotinylated-JQ1 peptide as substrate to IC50 for His-tagged CBP (unknown origin) using biotinylated-H3K56ac peptide as substrate incubated for 1 hr by AlphaScreen assay. Background: Alpha assays give light when donor and acceptor beads are brought close together.

Assay [2] deals with T1, Histone acetyltransferase p300 (Homo sapiens, UniProt Q09472). Briefly: Binding affinity to human partial length EP300 (A1040 to G1161 residues) expressed in bacterial expression system by BromoELECT assay. In outline: (§1)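 Kd by Eurofins BromoELECT, standard protocol, measured in duplicate.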
T1 sequence (Q09472 whole entry, the tested form may be a part): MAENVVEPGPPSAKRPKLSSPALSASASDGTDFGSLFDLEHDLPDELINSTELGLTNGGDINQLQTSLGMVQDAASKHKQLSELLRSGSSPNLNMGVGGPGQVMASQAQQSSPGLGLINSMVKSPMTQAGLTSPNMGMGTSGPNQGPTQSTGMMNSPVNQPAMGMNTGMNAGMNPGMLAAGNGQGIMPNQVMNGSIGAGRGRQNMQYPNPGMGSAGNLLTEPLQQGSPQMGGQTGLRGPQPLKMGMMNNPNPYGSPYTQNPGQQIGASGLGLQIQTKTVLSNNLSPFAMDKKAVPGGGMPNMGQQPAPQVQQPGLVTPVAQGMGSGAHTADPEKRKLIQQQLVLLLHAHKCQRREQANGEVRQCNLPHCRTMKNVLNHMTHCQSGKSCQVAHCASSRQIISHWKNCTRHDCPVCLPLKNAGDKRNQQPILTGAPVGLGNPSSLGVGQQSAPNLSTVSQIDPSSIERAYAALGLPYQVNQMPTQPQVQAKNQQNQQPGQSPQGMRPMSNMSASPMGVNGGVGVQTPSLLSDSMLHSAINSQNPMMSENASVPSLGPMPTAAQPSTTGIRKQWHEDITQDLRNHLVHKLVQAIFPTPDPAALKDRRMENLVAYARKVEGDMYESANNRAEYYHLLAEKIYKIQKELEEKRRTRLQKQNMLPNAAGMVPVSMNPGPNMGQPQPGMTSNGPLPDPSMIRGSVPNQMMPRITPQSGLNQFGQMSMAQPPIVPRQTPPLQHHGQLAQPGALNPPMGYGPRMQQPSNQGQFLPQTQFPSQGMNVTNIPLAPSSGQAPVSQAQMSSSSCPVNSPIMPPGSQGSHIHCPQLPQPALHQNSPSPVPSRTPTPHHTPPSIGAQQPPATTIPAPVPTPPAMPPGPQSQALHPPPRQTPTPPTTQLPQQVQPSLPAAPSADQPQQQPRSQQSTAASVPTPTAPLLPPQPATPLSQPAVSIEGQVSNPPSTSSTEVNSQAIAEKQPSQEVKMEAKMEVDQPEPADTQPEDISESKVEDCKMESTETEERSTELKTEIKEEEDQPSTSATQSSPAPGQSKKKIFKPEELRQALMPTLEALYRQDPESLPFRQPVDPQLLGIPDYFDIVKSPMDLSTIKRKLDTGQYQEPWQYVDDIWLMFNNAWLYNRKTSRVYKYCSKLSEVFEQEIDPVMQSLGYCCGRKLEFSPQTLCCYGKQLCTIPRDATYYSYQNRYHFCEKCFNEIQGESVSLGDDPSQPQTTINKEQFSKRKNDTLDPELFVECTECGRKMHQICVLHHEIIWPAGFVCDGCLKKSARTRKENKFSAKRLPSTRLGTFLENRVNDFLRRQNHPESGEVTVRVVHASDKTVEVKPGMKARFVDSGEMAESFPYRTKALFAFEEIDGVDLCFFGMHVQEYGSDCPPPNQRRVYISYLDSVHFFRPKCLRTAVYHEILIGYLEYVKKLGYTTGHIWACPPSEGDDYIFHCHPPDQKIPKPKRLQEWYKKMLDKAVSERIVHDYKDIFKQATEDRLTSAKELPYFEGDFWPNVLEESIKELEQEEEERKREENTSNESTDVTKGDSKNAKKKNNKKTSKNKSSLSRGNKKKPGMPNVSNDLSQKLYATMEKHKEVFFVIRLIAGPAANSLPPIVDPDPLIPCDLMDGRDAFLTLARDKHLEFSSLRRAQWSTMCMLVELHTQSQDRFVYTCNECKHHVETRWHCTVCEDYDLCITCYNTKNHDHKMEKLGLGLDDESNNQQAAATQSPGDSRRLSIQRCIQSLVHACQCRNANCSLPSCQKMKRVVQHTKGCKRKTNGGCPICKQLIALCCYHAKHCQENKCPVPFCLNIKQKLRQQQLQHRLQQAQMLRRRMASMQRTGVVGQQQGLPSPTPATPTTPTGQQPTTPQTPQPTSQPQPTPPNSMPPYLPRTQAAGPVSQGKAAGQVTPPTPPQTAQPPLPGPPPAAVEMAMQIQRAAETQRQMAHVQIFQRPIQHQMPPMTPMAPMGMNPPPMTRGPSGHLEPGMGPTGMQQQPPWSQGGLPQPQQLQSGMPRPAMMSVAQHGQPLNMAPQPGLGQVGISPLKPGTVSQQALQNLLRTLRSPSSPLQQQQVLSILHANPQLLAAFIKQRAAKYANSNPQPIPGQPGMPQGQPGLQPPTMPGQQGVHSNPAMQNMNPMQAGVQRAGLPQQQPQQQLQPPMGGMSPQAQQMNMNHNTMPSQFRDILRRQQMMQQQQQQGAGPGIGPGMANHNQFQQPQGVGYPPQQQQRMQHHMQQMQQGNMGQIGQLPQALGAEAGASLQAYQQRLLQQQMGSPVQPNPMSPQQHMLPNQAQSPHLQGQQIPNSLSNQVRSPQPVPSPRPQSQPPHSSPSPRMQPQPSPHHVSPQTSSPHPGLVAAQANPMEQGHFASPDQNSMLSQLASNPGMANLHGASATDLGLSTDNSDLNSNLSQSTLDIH
Assay [3] deals with T2, CREB-binding protein (Homo sapiens, UniProt Q92793). Briefly: Inhibition of His-tagged CBP (unknown origin) using biotinylated-H3K56ac peptide as substrate incubated for 1 hr by AlphaScreen assay.
For assay [4], the target named is T3, Bromodomain-containing protein 4 (Homo sapiens, UniProt O60885). Description: Inhibition of His-tagged BRD4 BD1 (unknown origin) using biotinylated-JQ1 peptide as substrate incubated for 1 hr by AlphaScreen assay.
Assay [5] has as its target T2, CREB-binding protein. Description: Binding affinity to human partial length CREBBP (R1081 to G1197 residues) expressed in bacterial expression system assessed as melting temperature by differential scanning fluorometry (reference value: 46.7 degreeC).
Target sequence in this assay (Q92793 2-2442 limits assumed): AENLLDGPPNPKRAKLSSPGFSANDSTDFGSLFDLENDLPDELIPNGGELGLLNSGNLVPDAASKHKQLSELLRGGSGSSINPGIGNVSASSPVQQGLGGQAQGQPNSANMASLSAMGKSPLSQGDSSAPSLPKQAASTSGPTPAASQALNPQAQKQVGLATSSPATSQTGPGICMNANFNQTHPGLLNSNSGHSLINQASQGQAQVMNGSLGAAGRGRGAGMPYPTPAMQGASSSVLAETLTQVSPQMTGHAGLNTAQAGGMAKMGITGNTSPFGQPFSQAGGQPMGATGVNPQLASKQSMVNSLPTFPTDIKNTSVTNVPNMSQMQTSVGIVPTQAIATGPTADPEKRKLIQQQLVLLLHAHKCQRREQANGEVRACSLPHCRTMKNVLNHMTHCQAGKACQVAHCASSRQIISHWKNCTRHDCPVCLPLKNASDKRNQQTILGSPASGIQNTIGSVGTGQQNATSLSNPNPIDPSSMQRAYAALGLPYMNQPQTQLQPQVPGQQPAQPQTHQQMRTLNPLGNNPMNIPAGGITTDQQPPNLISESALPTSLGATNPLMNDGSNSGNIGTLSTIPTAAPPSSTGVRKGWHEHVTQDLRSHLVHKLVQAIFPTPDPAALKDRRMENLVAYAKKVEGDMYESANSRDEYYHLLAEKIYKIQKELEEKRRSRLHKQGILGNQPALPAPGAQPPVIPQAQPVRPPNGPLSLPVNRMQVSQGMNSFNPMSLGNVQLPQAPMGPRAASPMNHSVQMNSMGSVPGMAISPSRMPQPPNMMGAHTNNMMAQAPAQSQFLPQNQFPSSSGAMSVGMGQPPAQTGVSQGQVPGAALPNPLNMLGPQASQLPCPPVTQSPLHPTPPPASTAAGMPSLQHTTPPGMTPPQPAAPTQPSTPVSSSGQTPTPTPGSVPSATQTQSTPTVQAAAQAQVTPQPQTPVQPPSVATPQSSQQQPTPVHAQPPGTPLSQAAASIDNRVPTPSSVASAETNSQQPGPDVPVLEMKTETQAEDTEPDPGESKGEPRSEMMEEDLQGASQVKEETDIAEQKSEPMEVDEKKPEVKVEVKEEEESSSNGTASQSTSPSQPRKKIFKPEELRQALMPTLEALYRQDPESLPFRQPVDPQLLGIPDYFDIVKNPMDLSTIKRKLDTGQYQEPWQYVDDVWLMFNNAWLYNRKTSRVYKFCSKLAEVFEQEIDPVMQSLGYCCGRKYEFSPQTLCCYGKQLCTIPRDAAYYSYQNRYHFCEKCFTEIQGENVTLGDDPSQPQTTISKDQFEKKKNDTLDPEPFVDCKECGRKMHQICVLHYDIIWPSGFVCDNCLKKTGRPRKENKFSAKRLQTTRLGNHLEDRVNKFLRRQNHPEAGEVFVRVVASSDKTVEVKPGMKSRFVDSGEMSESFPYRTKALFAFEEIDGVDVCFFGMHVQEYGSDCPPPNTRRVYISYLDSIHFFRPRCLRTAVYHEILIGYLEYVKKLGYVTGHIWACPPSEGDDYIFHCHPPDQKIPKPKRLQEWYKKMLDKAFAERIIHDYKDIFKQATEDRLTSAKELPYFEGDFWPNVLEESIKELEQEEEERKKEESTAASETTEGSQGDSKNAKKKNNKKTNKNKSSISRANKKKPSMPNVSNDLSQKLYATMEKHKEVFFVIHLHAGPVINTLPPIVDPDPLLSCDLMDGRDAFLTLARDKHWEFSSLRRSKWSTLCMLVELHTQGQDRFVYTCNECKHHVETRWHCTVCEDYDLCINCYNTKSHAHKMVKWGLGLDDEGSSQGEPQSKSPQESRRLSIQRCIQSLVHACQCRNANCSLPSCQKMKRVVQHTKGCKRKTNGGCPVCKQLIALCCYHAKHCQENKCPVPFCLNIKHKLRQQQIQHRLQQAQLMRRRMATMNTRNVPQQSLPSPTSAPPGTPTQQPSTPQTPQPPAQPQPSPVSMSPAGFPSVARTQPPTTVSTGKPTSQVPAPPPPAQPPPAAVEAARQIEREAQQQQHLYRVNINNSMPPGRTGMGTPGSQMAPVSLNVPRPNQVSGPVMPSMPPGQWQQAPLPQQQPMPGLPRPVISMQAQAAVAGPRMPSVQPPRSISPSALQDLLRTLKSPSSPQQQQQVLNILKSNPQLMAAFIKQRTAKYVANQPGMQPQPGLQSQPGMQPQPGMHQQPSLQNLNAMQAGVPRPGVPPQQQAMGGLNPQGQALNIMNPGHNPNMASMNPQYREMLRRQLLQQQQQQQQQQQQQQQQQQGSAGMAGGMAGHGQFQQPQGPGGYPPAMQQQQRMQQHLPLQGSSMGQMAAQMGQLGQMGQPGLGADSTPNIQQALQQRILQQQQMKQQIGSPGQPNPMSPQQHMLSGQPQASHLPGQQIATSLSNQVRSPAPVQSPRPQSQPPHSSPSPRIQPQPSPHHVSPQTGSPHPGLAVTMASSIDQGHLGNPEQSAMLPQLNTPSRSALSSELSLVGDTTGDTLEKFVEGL
Assay [6] addresses T1, Histone acetyltransferase p300. Briefly: Binding affinity to human partial length EP300 (A1040 to G1161 residues) expressed in bacterial expression system assessed as melting temperature by differential scanning fluorometry (reference value: 42.1 degreeC).
Assay [7] addresses T3, Bromodomain-containing protein 4. Briefly: Binding affinity to human partial length BRD4 bromodomain 1 long isoform (N44 to E168 residues) expressed in bacterial expression system assessed as melting temperature by differential scanning fluorometry (reference value: 50.1 degreeC). A general note: DSF heats the sample and reads unfolding from a dye or from intrinsic fluorescence.

Assay [8] has as its target T2, CREB-binding protein. Briefly: Binding affinity to human partial length CREBBP (R1081 to G1197 residues) expressed in bacterial expression system by BromoELECT assay. In outline: as §1
The target in assay [9] is T3, Bromodomain-containing protein 4. Description: Binding affinity to human partial length BRD4 bromodomain 1 long isoform (N44 to E168 residues) expressed in bacterial expression system by BromoELECT assay. In a few lines: as §1
The subject of assay [10] is MOLM-13. Description: Cytotoxicity against human MOLM-13 cells assessed as cell growth inhibition incubated for 5 days by CellTiter-Glo luminescence assay. The assay is classed as functional, cell-based. The settings on record: MOLM-13, 120 h. (Cellular ATP, detected with luciferase, serves as a proxy for viable cell number.)
In assay [11] the target is T2, CREB-binding protein. Briefly: Inhibition of CBP in human MOLM-13 cells assessed as reduction in H3K27Ac level at 1 to 10 uM incubated for 2 hrs by Western blot analysis. It counts as cell-based. The settings on record: dose 1-10 µM.
Target sequence in this assay (Q92793 2-2442 limits assumed): as above
Assay [12] deals with T2, CREB-binding protein. Briefly: Inhibition of CBP in human MOLM-13 cells assessed as depletion of Myc at 1 to 10 uM incubated for 2 hrs by Western blot analysis. The settings on record: dose 1-10 µM. It counts as cell-based.
Target sequence in this assay (Q92793 2-2442 limits assumed): as above
The target in assay [13] is T2, CREB-binding protein. Briefly: Inhibition of CBP in human MOLM-13 cells assessed as reduction in H3K27Ac level at 3 uM incubated for 2 hrs.
Target sequence in this assay (Q92793 2-2442 limits assumed): as above
The target in assay [14] is CREB-binding protein/Histone acetyltransferase p300 (Homo sapiens) (UniProt Q09472+Q92793). Description: Inhibition of CBP/EP300 in human MM1.S cells assessed as perturbation of IRF4/Myc axis at 2.5 uM incubated for 24 hrs by immunoblot analysis.

On to `CCOc1ccc(CCc2nc3cc(-c4c(C)noc4C)ccn3c2NC2CCCCC2)cc1`, for which the Ratio IC50 in assay [1] came to 30.
The molecule `Cc1noc(C)c1-c1ccc2nc(-c3ccc(N4CCN(C(=O)CCCC(=O)NCCCOCCOCCOCCCNC(=O)CCCC[C@@H]5SC[C@@H]6NC(=O)N[C@@H]65)CC4)cc3)c(NC3CCCCC3)n2c1` displayed a Kd in assay [2] of 13000 nM.
On to `CCCOc1ccc(CCc2nc3cc(-c4c(C)noc4C)ccn3c2NC2CCCCC2)cc1`, for which the Ratio IC50 in assay [1] was 28.
`COc1ccc(CCc2nc3cc(-c4c(C)noc4C)ccn3c2NCc2ccc(Cl)cc2)cc1`: the IC50 in [3] was determined as 1.6 µM; in assay [4], 7.94 µM. For the same molecule, the Ratio IC50 in assay [1] was 5.
Regarding `Cc1noc(C)c1-c1ccn2c(NC(C)(C)C)c(CCc3ccccc3)nc2c1`, the Ratio IC50 in [1] is 6.
Turning to `COc1ccc(CCc2nc3cc(-c4c(C)noc4C)ccn3c2NC23CC4CC(CC(C4)C2)C3)cc1`, the Ratio IC50 in assay [1] was 8.
On the same count and under the same terms, to `Cc1noc(C)c1-c1ccn2c(NC34CC5CC(CC(C5)C3)C4)c(CCc3ccccc3)nc2c1` belongs 7.
On to `COc1ccc(CCc2nc3cc(-c4c(C)noc4C)ccn3c2NC(C)C)cc1OC`, for which, in [1], the Ratio IC50 came to 6.
In turn, `CCOc1ccc(CCc2nc3cc(-c4c(C)noc4C)ccn3c2NC(C)(C)CC(C)(C)C)cc1Cl` gave an IC50 in assay [4] of more than 50 µM. In assay [1], the Ratio IC50 was more than 2.
Take `Cc1noc(C)c1-c1ccn2c(NCC(=O)OC(C)(C)C)c(CCc3ccccc3)nc2c1`: the IC50 in assay [4] was more than 50 µM. Also, the Ratio IC50 in assay [1] was more than 6.
As for `COc1ccc(CCCc2nc3cc(-c4c(C)noc4C)ccn3c2NC(C)(C)CC(C)(C)C)cc1`, the IC50 in assay [3] and in assay [4] was more than 50 µM each time. Also, the Ratio IC50 in assay [1] came out at 1.
As for `COc1ccc(CCc2nc3cc(-c4c(C)noc4C)ccn3c2NC2CCCCC2)cc1Cl`, the Tm in assay [5] worked out at 51.7 °C; in assay [6], 47 °C; in assay [7], 50.1 °C. For the same molecule, the Kd is 315 nM in [8], 215 nM in assay [2] and more than 10 µM in assay [9]. Also, the IC50 in [10] stood at 1740 nM. The inhibition result in [11], in [12], in [13] and in assay [14] was “Active” each time.
On to `CCOc1ccc(CCc2nc3cc(-c4c(C)noc4C)ccn3c2NC2CCCCC2)cc1Cl`, for which the IC50 in assay [4] is more than 50 µM. For the same molecule, the Ratio IC50 in assay [1] worked out at 20.
On to `COc1ccc(CCCc2nc3cc(-c4c(C)noc4C)ccn3c2NC2CCCCC2)cc1`, for which the Ratio IC50 in assay [1] was 3.
Consider `Cc1noc(C)c1-c1ccn2c(NC3CCCCC3)c(CCc3ccccc3)nc2c1`, for which, in assay [1], the Ratio IC50 is 10. For the same molecule, the values for the Tm in assay [5], in [6] and in [7] were 49.2 °C, 44.7 °C and 51 °C, respectively.
Consider `Cc1noc2cc(-c3ccn4c(NC5CCCCC5)c(CCc5ccccc5)nc4c3)ccc12`, for which the IC50 in [3] is more than 50 µM; in [4] it was 3.02 µM. Further, the Ratio IC50 in assay [1] was determined as 0.06. Also, the inhibition result in assay [14] is “inactive”.
As to `COc1ccc(CCc2nc3cc(-c4c(C)noc4C)ccn3c2NC2CCCCC2)cc1OC`, the IC50 in assay [3] turned out to be 0.75 µM. The Ratio IC50 in [1] is 8.
`COc1ccc(-c2nc3cc(-c4c(C)noc4C)ccn3c2NC23CC4CC(CC(C4)C2)C3)cc1` registered an IC50 in [4] of more than 50 µM. Moreover, the Ratio IC50 in assay [1] was more than 23.
As for `CN1Cc2cc(-c3ccn4c(NC5CCCCC5)c(CCc5ccccc5)nc4c3)ccc2NC1=O`, the Ratio IC50 in [1] was 1.
Turning to `COc1ccc(CCc2nc3cc(-c4c(C)noc4C)ccn3c2NC2CCCCC2)cc1`, in [1], the Ratio IC50 amounted to 41. Further, the Tm in assay [5] came to 51.5 °C; in assay [6] it was 46.8 °C; in [7] it was 51.1 °C. Moreover, the Kd in assay [8] was 265 nM; in assay [2] it was 285 nM; in [9] it was 9.2 µM.
`Cc1noc(C)c1-c1ccn2c(NC(C)(C)CC(C)(C)C)c(CCc3ccc(OC(C)C)cc3)nc2c1`: the IC50 in assay [3] and in [4] was more than 50 µM each time. In addition, in assay [1], the Ratio IC50 worked out at 1.
In the case of `COc1ccc(-c2nc3cc(-c4c(C)noc4C)ccn3c2NCC(=O)OC(C)(C)C)cc1`, the Ratio IC50 in [1] was more than 3.
`COc1ccc(CCCc2nc3cc(-c4c(C)noc4C)ccn3c2NC2CCCCC2)cc1Cl`: the IC50 in [3] turned out to be 8.96 µM; in assay [4] it was 24.5 µM. For the same molecule, in assay [1], the Ratio IC50 worked out at 3. For the same molecule, the figures for the Tm in [5], in [6] and in [7] were 55.2 °C, 50.6 °C and 51.6 °C, respectively.
`COc1ccc(CCc2nc3cc(-c4c(C)noc4C)ccn3c2NC(C)(C)C)cc1` registered an IC50 in assay [4] of more than 50 µM. Moreover, the Ratio IC50 in [1] was more than 21.
In turn, `COc1ccc(-c2nc3cc(C)cc(C)n3c2NC23CC4CC(CC(C4)C2)C3)cc1` had an IC50 in assay [4] of more than 50 µM. Moreover, in assay [1], the Ratio IC50 is more than 3.
With `CCOc1ccc(CCc2nc3cc(-c4c(C)noc4C)ccn3c2NC(C)(C)CC(C)(C)C)cc1`, the Ratio IC50 in [1] is more than 1.
The molecule `COc1ccc(CCc2nc3cc(-c4c(C)noc4C)ccn3c2NC(C)C)cc1` had an IC50 in assay [3] of 0.29 µM. Also, in assay [1], the Ratio IC50 worked out at 34.
With `COc1ccc(-c2nc3cc(C)cc(C)n3c2NC(C)(C)CC(C)(C)C)cc1`, the IC50 in [4] was more than 50 µM. Also, the Ratio IC50 in assay [1] was more than 3.
`COc1ccc(Cc2nc3cc(-c4c(C)noc4C)ccn3c2NC2CCCCC2)cc1`: the Ratio IC50 in assay [1] is 2.
Regarding `COc1ccc(CCc2nc3cc(-c4c(C)noc4C)ccn3c2NCCN2CCOCC2)cc1`, the Ratio IC50 in assay [1] was determined as 7.
With `COc1ccc(-c2nc3cc(-c4c(C)noc4C)ccn3c2NC2CCCCC2)cc1`, the IC50 in [4] is more than 50 µM. The Ratio IC50 in [1] is more than 4.
The like results for `COc1ccc(CCc2nc3cc(-c4c(C)noc4C)ccn3c2NC(C)(C)CC(C)(C)C)cc1` were, in that order, more than 50 µM and more than 2.
For `COc1ccc(CCc2nc3cc(-c4c(C)noc4C)ccc3n2C[C@H](C)N2CCOCC2)cc1Cl`, the IC50 in assay [4] was found to be 7.94 µM; in assay [10] it was 1530 nM.
With `Cc1noc(C)c1-c1ccn2c(NC(C)(C)CC(C)(C)C)c(CCc3ccccc3)nc2c1`, the Ratio IC50 in assay [1] amounted to 1.
Turning to `Cc1[nH]nc2cc(-c3ccn4c(NC5CCCCC5)c(CCc5ccccc5)nc4c3)ccc12`, the IC50 is 8.02 µM in assay [3] and 0.51 µM in [4]. The Ratio IC50 in [1] was 0.06. For the same molecule, in assay [14], the inhibition entry is “inactive”.
With `COc1ccc(CCc2nc3cc(-c4c(C)noc4C)ccn3c2NCc2ccccc2)cc1`, the Ratio IC50 in assay [1] is 4.

Usually Kd stands for the equilibrium constant for the complex coming apart. One may read the IC50 as the concentration that inhibits the measured activity by half.
